Shown are actives, neighbours in structure and some others; about 1.7% of the full set was active somewhere.
STEP block: STEP phosphatase inhibitors, primary screen, biochemical, fluorescence intensity, uHTS; Tyrosine-protein phosphatase non-receptor type 5 (Homo sapiens), P54829; recombinant STEP, OMFP fluorogenic substrate; inhibition, % at 20 µM; 360,000 tested, 0.25% active; AID 588621, 2011;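 active means inhibition at 20 µM, scaled per plate between control wells, above about 37%, limit read from the data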
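Test system: STEP tyrosine phosphatase / Reagent: OMFP at 25 µM / Doses: 20 µM, 1% DMSO / Read-out: percent inhibition scaled to no-enzyme and uninhibited-enzyme controls, plate-pattern corrected / Detection: FITC-channel fluorescence of OMFP product / Medium: Bis-Tris buffer pH 6.0, 2.5 mM DTT, 0.005% Tween 20 / Schedule: 20 min at room temperature, dark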
LMPTP inh: LMPTP phosphatase inhibitors, primary screen, biochemical, fluorescence intensity, uHTS; recombinant LMPTP-A, OMFP fluorogenic substrate; 360,000 tested, 0.22% active; AID 651560, 2012; Low molecular weight phosphotyrosine protein phosphatase (Homo sapiens), P24666; inhibition, % at 20 µM;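 active means compounds that cut the enzyme signal by at least half of the control window in the single-dose screen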
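Test system: LMPTP-A, protein tyrosine phosphatase of low molecular weight; Input: 0.625 nM enzyme; Incubation: 50 min dark incubation at room temperature; Signal: endpoint fluorescence intensity from OMFP dephosphorylation; Read-out basis: % inhibition versus control wells.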
SUMO1-SIM PPI: modulators of SUMO1 protein-protein interactions, primary screen, biochemical, uHTS; SUMO1 binding to a labelled peptide, TR-FRET, 1 h; inhibition, % at 20 µM; 360,000 tested, 0.33% active; in the data active means inhibition above about 37%
Scp-1 inhibitor: Scp-1 phosphatase inhibitors, primary screen, biochemical, colorimetric, uHTS; Recombinant Scp1, phosphopeptide, malachite green phosphate absorbance; inhibition, % at 20 µM; 340,000 tested, 0.88% active; AID 493091, 2011;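 active means inhibition above about 50% at 20 µM, limit read from the data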
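Material: truncated SCP-1 phosphatase (76-261aa) / Buffer or medium: 50 mM Tris acetate pH 5.5, 0.005% Tween-20, 10 mM MgCl2 / Compound dosing: one concentration, 20 µM, with 1.0% DMSO / Incubation: 45 min room-temperature reaction, 5 min colour, 30 min stabiliser / Detection: colorimetric free-phosphate detection, absorbance 630 nm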
Pemphigus Ab inh: inhibitors of pemphigus antibody binding to DSG3, primary screen, biochemical, bead-based, flow cytometry, scFv-GFP; binding (percent of control), % at 10 µM; Desmoglein-3 (Homo sapiens), P32926; DSG3-coupled beads, scFv-anti-DSG3-GFP binding; active compounds read low; 310,000 tested, 0.48% active;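 active means binding more than 3 SD below its plate's average and above zero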;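 further: hits lower antibody fragment binding to DSG3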
Target sequence (P32926 whole entry, looked up, the tested form may be a part): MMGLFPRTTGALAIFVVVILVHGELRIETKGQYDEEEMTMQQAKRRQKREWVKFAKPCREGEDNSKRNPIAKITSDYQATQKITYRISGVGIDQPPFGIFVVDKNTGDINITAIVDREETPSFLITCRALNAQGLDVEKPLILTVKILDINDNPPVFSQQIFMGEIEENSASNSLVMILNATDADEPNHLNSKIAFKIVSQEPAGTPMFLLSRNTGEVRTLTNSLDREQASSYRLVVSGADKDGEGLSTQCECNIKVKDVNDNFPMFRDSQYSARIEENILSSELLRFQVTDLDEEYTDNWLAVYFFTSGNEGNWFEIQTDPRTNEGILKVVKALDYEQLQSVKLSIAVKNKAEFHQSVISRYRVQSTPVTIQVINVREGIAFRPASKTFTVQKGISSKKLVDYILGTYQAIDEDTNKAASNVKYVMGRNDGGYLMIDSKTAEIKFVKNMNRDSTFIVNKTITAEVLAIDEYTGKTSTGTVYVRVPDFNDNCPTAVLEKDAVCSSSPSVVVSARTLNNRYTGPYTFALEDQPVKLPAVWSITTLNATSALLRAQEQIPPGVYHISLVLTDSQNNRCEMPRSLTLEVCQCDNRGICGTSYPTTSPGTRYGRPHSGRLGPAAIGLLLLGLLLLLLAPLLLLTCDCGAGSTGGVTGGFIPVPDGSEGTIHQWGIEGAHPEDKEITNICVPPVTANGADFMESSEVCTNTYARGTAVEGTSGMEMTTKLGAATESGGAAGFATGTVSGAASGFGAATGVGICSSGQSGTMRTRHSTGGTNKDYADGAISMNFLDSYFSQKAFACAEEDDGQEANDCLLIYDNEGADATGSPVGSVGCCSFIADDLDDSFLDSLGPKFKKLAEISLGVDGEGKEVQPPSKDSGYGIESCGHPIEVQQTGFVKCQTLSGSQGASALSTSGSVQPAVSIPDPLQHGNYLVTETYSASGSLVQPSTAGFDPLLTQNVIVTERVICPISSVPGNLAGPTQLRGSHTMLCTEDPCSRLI
Numbers stand for hits; n = inactive; x = not tested or not shown.

SMILES	STEP block	LMPTP inh	SUMO1-SIM PPI	Scp-1 inhibitor	Pemphigus Ab inh
COc1ccccc1-c1nnc2sc(-c3ccc(N(C)C)cc3)nn12	n	n	n	n	n
O=S(=O)(Nc1c(S(=O)(=O)c2ccccc2)c2nc3ccccc3nc2n1C1CCCCC1)c1ccccc1	n	n	50	n	n
N=C1S/C(=C\c2ccco2)C(=O)N1c1nccs1	n	n	n	n	n
C[C@H]1[C@H](C)CC[C@]2(C(=O)O)CC[C@]3(C)C(=CC[C@@H]4[C@@]5(C)C[C@@H](O)[C@H](O)C(C)(C)[C@@H]5CC[C@]43C)[C@H]12	n	n	n	n	84.9
O=C(CNC(=O)c1ccc2c(c1)OCCO2)N/N=C/c1ccco1	n	n	n	n	n
CCC(C)(C(=O)NC1CCCC1)N(Cc1cccs1)C(C)=O (stereo not given)	n	n	n	n	n
CCCc1cc(=O)oc2cc(OCC(=O)N(C)C)c(Cl)cc12	n	n	n	n	2.6
C[N+]1(CC(=O)OCCCc2ccccc2)CCCCC1	n	n	n	n	n
CC(=O)N1C(=O)/C(=C2\SC(=S)N(c3c(C)n(C)n(-c4ccccc4)c3=O)C2=O)c2ccccc21	n	n	n	n	67
COc1cc(OC)c(NC(=O)c2c(-c3ccccc3)noc2C)cc1Cl	n	n	n	n	70
O=c1[nH][nH]c2c(N=Cc3ccccc3O)ccc(F)c12	94	70	92	91	n
O=C1[C@H]2[C@@H](c3ccc(F)cc3)N3C(=O)N(c4cccc(Br)c4)C(=O)[C@@]3(Cc3ccc(Cl)cc3)[C@H]2C(=O)N1C1CCCCC1	n	n	n	n	-6.5
COc1ccc(CCNC(=O)CSc2nnc3c(n2)[nH]c2ccc(F)cc23)cc1OC	n	n	n	n	n
Cc1ccc(S(=O)(=O)c2nnn3c2nc(NCCCN2CCCC2=O)c2ccccc23)cc1C	n	n	56	n	n
NC1=NC2(CCN(Cc3ccccc3)CC2)n2c(nc3ccccc32)N1	n	49	n	n	n
O=S(=O)(O)c1cc(Cl)cc(N=Nc2ccc(O)cc2O)c1O	n	50	n	73	n
O=C(N=Nc1c(O)[nH]c2ccccc12)c1cc(-c2cccs2)[nH]n1	n	n	59.9	n	n
CCCC(C(=O)NC1CCCC1)N(C(=O)Cn1nnc(-c2ccc(C)o2)n1)C1CCCC1 (stereo not given)	n	n	n	n	89.6
CC(=O)c1cccc(-c2ccnc3c2CC(C(=O)NCCC(F)(F)F)O3)c1 (stereo not given)	n	n	n	x	x
CSc1ccccc1NC(=O)CN(C)C(=O)/C=C/c1ccccc1	n	n	n	n	n
O=C(COC(=O)c1ccc[n+]([O-])c1)Nc1ccccc1OC(F)F	n	n	n	n	n
O=C(NC1CCCc2c1cnn2-c1ccccc1F)c1ccncc1 (stereo not given)	n	n	n	x	n
COc1ccccc1C(=O)NNC(=O)CN1C(=O)c2ccccc2C1=O	n	n	n	n	n
CC[C@@]1(O)C(=O)OCc2c1cc1n(c2=O)Cc2cc3c(N)cccc3nc2-1	n	n	n	57	n
CCOC(=O)c1ccc2ncc(C(=O)OCC)c(NCc3ccco3)c2c1	n	n	n	n	47
SMILES	STEP block	LMPTP inh	SUMO1-SIM PPI	Scp-1 inhibitor	Pemphigus Ab inh
Cc1ccc(S(=O)(=O)N2CCCC2)cc1C(=O)NCc1ccccc1CN1CCCC1	n	n	n	n	n
C/C=C\C=C/C(=O)Nc1cccc(C2=NOC3(C2)C[C@@H](C(N)=O)N(C(=O)C2(C)CC2)C3)c1 (stereo not given in full)	n	n	n	n	91
CC1CCN(S(=O)(=O)c2ccc3c(c2)c(=O)c(C(=O)NCc2cccs2)cn3C)CC1	n	n	n	n	83
O=[N+]([O-])c1ccc(C(=S)N2CCCC2)cc1	n	n	n	n	n
O=C(Cn1cnc2ccccc21)N1CCN(S(=O)(=O)c2ccccc2)CC1	n	n	n	n	n
Cc1ncc(CO)c(/C=N/NC(=S)Nc2cccc(Cl)c2)c1O	64	n	n	n	n
Cc1cnc(CN(C)C(=O)C2CCC(=O)N(CCc3ccc(Cl)cc3)C2)[nH]1 (stereo not given)	n	n	40	x	n
Cc1cc(/C=N/Nc2ccc([N+](=O)[O-])cn2)c(C)n1-c1ccc(C(=O)O)cc1	n	n	n	57	n
O=C(Nc1ccc2oc(-c3ccncc3)nc2c1)c1ccco1	n	n	n	n	n
Cc1ccc(NC(=O)CSc2ccc(C(N)=O)cc2[N+](=O)[O-])cc1C	n	n	n	n	69
CC(C)=C1SC(N2CCN(c3ccc(C)cc3)CC2)=NC1=O	n	n	n	n	n
O=C(COc1ccccc1[N+](=O)[O-])N/N=C/C=C/c1ccco1	n	n	n	n	n
Cn1c(N)c(C(=O)COC(=O)c2cccc(S(=O)(=O)NCc3ccccc3)c2)c(=O)n(C)c1=O	n	n	n	n	n
C/C=C\C=C/C(=O)Nc1cccc(C2=NOC3(C2)C[C@@H](C(N)=O)N(C(=O)/C=C/C=C\C)C3)c1 (stereo not given in full)	n	n	95	80	68
COc1ccc(/C=N/NC(=O)c2ccc(Cn3cc([N+](=O)[O-])cn3)o2)c(OC)c1C	n	n	n	n	n
Cc1ccccc1C(=O)Nc1nnc(S(=O)(=O)N2CCCCCC2)s1	n	n	n	n	-6.6
CO/C=C\C=C/c1nnn(-c2ccc(Cl)cc2)n1	n	n	n	n	n
CCOc1ccc2nc(S(=O)(=O)NC(=O)C3(C)CCN3C(=O)c3cccc(F)c3)sc2c1 (stereo not given)	n	n	n	x	x
Cc1cccc(C(=O)Oc2ccc(/C=N/NC(=O)c3ccncc3)cc2)c1	n	n	n	n	n
CCCNC(=S)N1CCC(NC(=O)c2cccc(C)c2)CC1	n	n	n	n	n
CCOC(=O)N1CCC(NC(=O)c2cn(-c3ccc(OC)cc3)c(=O)c3ccccc23)CC1	n	n	n	n	n
Nc1c(C(=O)NCC2CCCO2)sc2nc3c(c(-c4ccco4)c12)CC/C3=C\c1ccco1 (stereo not given)	37	70	69	81	n
COc1ccc(Cl)cc1/C=N/NC(=O)c1c(-c2ccccc2)noc1C	n	n	53	n	n
Cc1ccc(/C=C2\SC(=S)N(CCC(=O)NNC(=O)c3ccc(O)cc3)C2=O)cc1	n	n	n	n	n
Cc1nc(NC(=O)C2CC2)sc1C(=O)Nc1ccccc1	n	n	n	n	n

From PubChem BioAssay
